Experimental data from publication PMC4827469 (ACS Central Science, 2015).
Like-named read-outs stand apart in the source and are kept apart here.

Legend:
[1] = system: PANC-1; test: in vitro cytotoxicity assay; type: cell-based; details: Homo sapiens, PANC-1, 48 h
[2] = system: PANC-1; details: read-out: IC50 reported in the lit.; PANC-1 (48 h), ATCC, SRB assay ref 2f; cited from earlier work
[3] = system: AsPC-1; details: read-out: IC50 reported in the lit.; AsPC-1 (48 h), ATCC, SRB assay ref 2f; cited from earlier work
[4] = system: Hep3B; details: 5% FBS, 48 h incubation, SRB stain ref 2a; cited from earlier work
[5] = metabolite identification/biotransformation, rat liver microsomes; type: in vitro ADME
[6] = system: HepG2; details: HepG2, 5% FBS, 48 h incubation, SRB stain ref 2a; cited from earlier work
[7] = system: panel of human tumor cell lines; test: panel of human tumor cell lines in vitro; type: cell-based
Method in brief: (§1)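 Cells grown in medium with 10% FBS and exposed to test compound for 72 h. Viability read by MTS or MTT stain, and IC50 derived from the readings.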

[8] = system: H441; test: in vitro cytotoxicity assay; type: cell-based; details: Homo sapiens, NCI-H441, 72 h, read-out: IC50 (72 h)
Method in brief: as §1

[9] = system: A549 subcutaneous xenografts; details: NOD/SCID mice, 2 weeks of oral 30 and 60 mg/kg ref 18; cited from earlier work
[10] = system: A549; test: in vitro cytotoxicity assay; type: cell-based, human
[11] = system: AsPC-1; test: in vitro cytotoxicity assay; type: cell-based; details: Homo sapiens, ASPC1, 48 h
[12] = mouse pharmacokinetic study; type: in vivo; details: male, Balb/C, whole blood, 50 mg/kg
[13] = system: Hep 3B HCC tumor xenografts; test: in vivo antitumor activity, subcutaneous Hep3B HCC xenograft in NSG mice; parameters: species or system mouse; details: female NSG mice, 50 mg/kg ip daily for 14 days
Method in brief: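 Hep 3B hepatocellular carcinoma xenograft in mice, dosed per schedule. Paclitaxel positive control given iv at 24 mg/kg qd×5. Tumor growth inhibition, body weight and signs of toxicity monitored. Error given as SE computed from the average deviation.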

[14] = system: Hep 3B tumor model; details: initial tumor sizes 50–70 mm^3 ref 2a, 19; cited from earlier work
[15] = system: A549; details: read-out: IC50 reported in the lit.; A549 (12 h), KMUH ref 2c; cited from earlier work
[16] = metabolite identification/biotransformation, human liver microsomes; type: in vitro ADME
[17] = metabolite identification/biotransformation, mouse liver microsomes; type: in vitro ADME; details: 1 mg/ml protein, 5 µM drug, 1 mM NADPH, 37 °C
[18] = system: H838 tumor cell line; details: H838 tumor cell line ref 23 (Ho et al., Biomed. Pharmacother. 2014); cited from earlier work
[19] = system: HepG2; test: in vitro cytotoxicity assay; type: cell-based; details: Homo sapiens, HepG2, 72 h, read-out: IC50 (72 h)
Method in brief: as §1

[20] = system: H441; details: read-out: IC50 reported in the lit.; H441, KMUH ref 2c; cited from earlier work
[21] = system: MDA-MB-231; details: read-out: IC50 reported in the lit.; natural product, MDA-MB-231 (CCRC-60425) ref 1; cited from earlier work
[22] = system: LNCaP; details: read-out: IC50 reported in the lit.; natural product, LNCaP (CCRC-60088) ref 1; cited from earlier work

In the case of `COC1=C(OC)[C@H](O)[C@H](C/C=C(\C)CC/C=C(\C)CCC=C(C)C)[C@@H](C)C1=O` [Compound 1, Antroquinonol A], the IC50 [1] is given as greater than 25 µM, the IC50 [2] is given as 19 µM and the IC50 [3] is given as 20 µM. For the same compound, the GI50 [4] was greater than 30 µM, the “biotransformation in liver microsomes” value [5] was “rapidly converted to a major metabolite” and the GI50 [6] was 0.22 µM. The “fold less cytotoxic than reported for the natural product” value ([7]; cell lines of Table 1 except A549) was 3–70 fold, the “cytotoxicity in tumor cell line panel” value ([7]; panel of Table 1) was “only micromolar activity” and the IC50 [8] was greater than 25 µM. For the same compound, the “antitumor effect reported” value [9] was “tumor growth suppression”, the “fold more potent than previously reported” value ([10]; A549) was roughly 4 fold and the IC50 ([10]; Homo sapiens, A549, 12 h, A549 (12 h) (ATCC), 1 triplicate, 15 duplicate) was 6.7 ± 2.5 µM. It also gave an IC50 [11] greater than 25 µM, an AUC(0-t) ([12]; ip) of 2.29 ± 0.142 µM·h and a Cmax ([12]; ip) of 457 ± 45 nM. It also gave a Tmax ([12]; ip) of 4 ± 3 h, an AUC(0-t) ([12]; po) of 0.266 ± 0.088 µM·h and a Cmax ([12]; po) of 79 ± 52 nM. For the same compound, the Tmax ([12]; po) was 2 ± 1 h, the “tolerability” value [13] was “generally well-tolerated with no overt signs of toxicity” and the weight loss [13] was roughly 4%. For the same compound, the “antitumor activity reported in the literature” value [14] was “statistically significant antitumor activity”, the IC50 [15] was 25 µM and the “biotransformation in liver microsomes” value [16] was “rapidly converted to a major metabolite”. The “biotransformation in liver microsomes” value [17] was “rapidly converted to a major metabolite”, the IC50 [18] was roughly 3 µM and the IC50 [19] was greater than 25 µM. For the same compound, the IC50 [20] was 25 µM, the IC50 [21] was 2.6 ± 0.05 µM and the IC50 [22] was 6.1 ± 0.07 µM.
